Assay outcomes (PubChem BioAssay)
An excerpt weighted towards active compounds, which were near 2.5% of everything screened.
SENP8 block-1: SENP8 protease inhibitors, primary screen, biochemical, luminescence | purified SENP8, Z-RLRGG-aminoluciferin cleavage | inhibition, % at 10 µM | hit rate 1.2% among 330,000 | AID 2540, 2010; in the data active means inhibition above about 50%
SENP6 block: SENP6 protease inhibitors, primary screen, biochemical, luminescence, uHTS; inhibition, % at 10 µM; Recombinant SENP6 catalytic domain, aminoluciferin luminescence; hit rate 1.8% among 330,000;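 active means inhibition above about 50% at the single tested dose, limit read from the data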;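 further: plate controls were DMSO wells with enzyme for no effect and DMSO wells lacking enzyme for full effect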
Target sequence (Q9GZR1 628-1112 limits assumed): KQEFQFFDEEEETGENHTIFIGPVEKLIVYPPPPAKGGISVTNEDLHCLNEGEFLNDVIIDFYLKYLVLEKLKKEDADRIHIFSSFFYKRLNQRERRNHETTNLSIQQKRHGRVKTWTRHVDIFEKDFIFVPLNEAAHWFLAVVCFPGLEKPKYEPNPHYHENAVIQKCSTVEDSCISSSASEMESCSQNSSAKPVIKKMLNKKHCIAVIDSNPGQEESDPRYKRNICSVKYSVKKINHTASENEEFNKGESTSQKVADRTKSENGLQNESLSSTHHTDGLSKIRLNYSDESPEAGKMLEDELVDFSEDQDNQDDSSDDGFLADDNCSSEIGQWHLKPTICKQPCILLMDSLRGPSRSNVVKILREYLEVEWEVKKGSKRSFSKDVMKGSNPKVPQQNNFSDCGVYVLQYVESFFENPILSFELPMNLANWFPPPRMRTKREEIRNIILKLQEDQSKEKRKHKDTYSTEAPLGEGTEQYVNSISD
SENP8 block-2: human SENP8 protease inhibitors, primary screen, biochemical, fluorescence, Nedd8 protein substrate, uHTS | Sentrin-specific protease 8 (Homo sapiens), Q96LD8 | recombinant SENP8 | inhibition, % at 20 µM | hit rate 0.64% among 360,000; in the data active means inhibition mostly above about 40%, no sharp cut-off; inactive means mostly below about 27%
SENP7 inh: SENP7 protease inhibitors, primary screen, biochemical, luminescence, uHTS; inhibition, % at 5 µM; Sentrin-specific protease 7 (Homo sapiens), Q9BQF6; recombinant SENP7, Z-RLRGG-aminoluciferin luminescence, 40 min; hit rate 1.5% among 330,000;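 active means inhibition above about 50% at the single test dose, limit read from the data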;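 further: plate controls were DMSO with enzyme for no effect and no enzyme buffer wells for full effect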
SENP1 inh: human SENP1 catalytic domain inhibitors, primary screen, biochemical, FRET, uHTS. Sentrin-specific protease 1 (Homo sapiens), Q9P0U3. recombinant SENP1 catalytic domain, CyPet-SUMO1-YPet FRET cleavage. inhibition, % at 10 µM. hit rate 0.21% among 360,000. AID 624204, 2012;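 active means inhibition at least 30% at 10 µM, raw YFP signal under a set limit, fluorescence ratio 0.5 to 1.5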;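 further: 0% = enzyme with DMSO and 100% = no enzyme wells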
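Material – human SENP1 catalytic domain · Input – SENP1 enzyme, 20 pM final · Compound dosing – single concentration of 10 µM compound, 0.5% DMSO final · Timing – enzyme reaction for 50 min at room temperature, dark · Measured by – FRET fluorescence in CFP and YFP emission channels · Control set – no-enzyme wells low, DMSO-plus-enzyme wells high control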
SENP8 conf: SENP8 protease inhibitors, retest, confirmation, biochemical, luminescence, single concentration | hit rate 40% among 6,200 | inhibition, % at 12.5 µM | AID 488912, 2010 | shares compounds with SENP7 inh | Recombinant SENP8, Z-RLRGG-aminoluciferin luminescence, 60 min;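 active means mean inhibition across replicates above about 50%, limit read from the data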
SENP6 conf: SENP6 protease inhibitors, confirmation, biochemical, luminescence, single concentration. shares compounds with SENP7 inh. hit rate 58% among 6,200. recombinant SENP6, Z-RLRGG-aminoluciferin luminescence. inhibition, % at 12.5 µM
SENP7 confirm: SENP7 protease inhibitors, retest, confirmation, biochemical, luminescence, single concentration. shares compounds with SENP7 inh. inhibition, % at 12.5 µM. recombinant SENP7, Z-RLRGG-aminoluciferin luminescence, 40 min. hit rate 69% among 6,200
Casp3 select: caspase-3 protease inhibitors, confirmation, selectivity assay for SENP inhibitor project, biochemical, single concentration; shares compounds with SENP7 inh; purified caspase-3, Z-DEVD-aminoluciferin luminescence, 60 min; inhibition, % at 12.5 µM; hit rate 60% among 6,200;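 active means mean inhibition above about 50%, limit read from the data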;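 further: plate controls were enzyme with DMSO for no effect and wells without caspase-3 for full effect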
Target sequence (P42574 28-227 limits assumed): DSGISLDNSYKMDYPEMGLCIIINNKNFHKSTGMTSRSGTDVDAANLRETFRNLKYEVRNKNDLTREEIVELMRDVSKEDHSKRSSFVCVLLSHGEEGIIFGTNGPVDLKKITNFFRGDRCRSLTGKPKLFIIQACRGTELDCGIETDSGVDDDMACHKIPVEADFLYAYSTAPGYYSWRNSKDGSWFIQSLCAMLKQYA
Luc interf: counter-screen for SENP inhibitors: luminescence interference. shares compounds with SENP7 inh. Pre-incubated SENP8/Z-RLRGG-aminoluciferin, luciferase luminescence interference. inhibition, % at 12.5 µM. hit rate 39% among 6,200. AID 488919;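 active means mean inhibition above about 50% when retested at one dose, limit read from the data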;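 further: plate controls were DMSO wells with completed reaction for no effect and substrate without enzyme for full effect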
Active calls of the source: *; / = no result shown.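 How the source made its calls, unless noted: active means mean inhibition above about 50% in the one-dose retest (limit read from the data); inactive means the rest.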

SMILES | SENP8 block-1 | SENP6 block | SENP8 block-2 | SENP7 inh | SENP1 inh | SENP8 conf | SENP6 conf | SENP7 confirm | Casp3 select | Luc interf
Cc1ccc(NC(=O)Cn2nc(C)c(S(=O)(=O)N(C)C)c2C)cc1C | -4 | -15 | 28 | -5 | 2 | / | / | / | / | /
Cc1ccc(C(=O)CCC(=O)Nc2ccccc2F)cc1 | -12 | 22 | 13 | -1 | 4 | / | / | / | / | /
Cc1onc(C(=O)Nc2ccc(OC(F)(F)F)cc2)c1[N+](=O)[O-] | 1 | -6 | 4 | 6 | 5 | / | / | / | / | /
Cc1cc(=O)oc2cc(OCC(=O)Nc3nccs3)ccc12 | 26 | 42 | -83 | 29 | 1 | / | / | / | / | /
CC(C)S(=O)(=O)c1csc(C(=O)Nc2ccc(F)cc2)c1N | 92* | 98* | -121 | 98* | 0 | 96* | 97* | 102* | 97* | 87*
Cc1ccc(C(=O)Nc2nc3ccc(S(C)(=O)=O)cc3s2)s1 | 51* | 68* | -202 | 47 | 0 | 5 | 53* | 43 | 62* | 23
COc1cccc(/C=N/Nc2snc(SC)c2C#N)c1 | 5 | 37 | -205 | 0 | 6 | / | / | / | / | /
CCc1ccc(C=C2SC(=S)N(CCCC(=O)Nc3ccc(C(=O)O)cc3)C2=O)cc1 | / | / | 13 | / | 2 | / | / | / | / | /
COC(=O)COc1ccc(C(C2C(=O)CC(C)(C)CC2=O)C2C(=O)CC(C)(C)CC2=O)cc1 | -10 | -32 | 12 | -4 | -1 | / | / | / | / | /
O=C(CCC1CCCC1)c1c(O)c2ccccc2oc1=O | 46 | 71* | 4 | 4 | 0 | 68* | 68* | 85* | 70* | 39
CCS(=O)(=O)Nc1ccc(-c2nc3cccnc3s2)cc1 | 64* | 73* | -402 | 53* | -113 | 75* | 73* | 94* | 86* | 78*
CCOC(=O)c1sc(Nc2ccc(Br)cc2)nc1C | -5 | -29 | -392 | -3 | 0 | / | / | / | / | /
O=C(NC(=S)Nc1ccc(S(=O)(=O)Nc2nccs2)cc1)c1ccccc1 | 32 | 64* | 14 | -2 | -1 | 60* | 59* | 80* | 61* | 61*
CCn1cnc2cc(NCc3nc4ccccc4n3C)ccc21 | 68* | 72* | -20 | 3 | -17 | 78* | 77* | 93* | 92* | 78*
O=C(Nc1ccc(Cl)c(Cl)c1)c1ccccc1 | 84* | 90* | 8 | 80* | -2 | -26 | 79* | 96* | 57* | 27
COc1ccc(COc2ccc3c(C)cc(=O)oc3c2)cc1 | 50* | 70* | -160 | 40 | 2 | 6 | 56* | 45 | 49 | 38
CCOC(=O)/C(=N\Nc1ncnc2ccccc12)c1ccc(C)cc1 | 62* | 61* | 30 | 25 | 0 | -24 | 56* | 78* | 6 | 20
S=C(NCc1ccccc1)Nc1cccc2ccccc12 | 14 | 14 | -265 | 3 | 0 | / | / | / | / | /
Nc1nc(N)c(N=Nc2ccc(C(=O)O)cc2)c(N)n1 | -19 | -50 | 30 | -17 | 0 | / | / | / | / | /
Cc1ccc(/C=C2\SC(=S)N(CCCC(=O)N3CCOCC3)C2=O)cc1 | 84* | 84* | 11 | 84* | 1 | 90* | 89* | 97* | 72* | 75*
COc1ccc(-c2nnc(-c3ccccc3O)o2)cc1 | 84* | 80* | -169 | 93* | 2 | 51* | 42 | 67* | 56* | 6
N/C(=N\O)c1ccc([N+](=O)[O-])s1 | 6 | 7 | 31 | 7 | 1 | / | / | / | / | /
O=C(Nc1ccc(C(=O)N2CCCC2)cc1)c1ccc2c(c1)OCO2 | 80* | 87* | 2 | 91* | 0 | 83* | 86* | 99* | 96* | 89*
O=[N+]([O-])c1ccccc1N/N=C/c1ccc2c(c1)OCO2 | 82* | 34 | 26 | 96* | 2 | 14 | 16 | 14 | 25 | 4
Cc1ccsc1/C=N/NC(=O)CNC(=O)c1ccccc1 | 1 | 14 | -12 | -5 | 1 | / | / | / | / | /
SMILES | SENP8 block-1 | SENP6 block | SENP8 block-2 | SENP7 inh | SENP1 inh | SENP8 conf | SENP6 conf | SENP7 confirm | Casp3 select | Luc interf
CNC(=S)Nc1ccc(-c2nc3ccc(C)cc3s2)cc1 | 64* | 74* | -392 | 50 | -59 | 41 | 64* | 86* | 40 | 43
Cc1nc2oc3ccccc3c(=O)c2cc1C(=O)O | -4 | 7 | -1 | -7 | 7 | / | / | / | / | /
CC(=O)N1CCN(C2=Nc3cccc4cccc2c34)CC1 | 67* | 81* | -125 | 4 | -23 | 3 | 13 | 7 | 4 | 5
O=C(c1cnn(C(=O)c2ccccc2)c1)c1ccccc1O | -9 | -11 | -96 | 5 | 1 | / | / | / | / | /
C/C(CC(=O)Nc1c(C)cc(C)cc1C)=N\NC(=O)c1cnccn1 | -1 | 3 | 18 | 1 | 3 | / | / | / | / | /
CCCOc1ccc(/C=N/Nc2ccccc2[N+](=O)[O-])c(O)c1 | 94* | 96* | 38 | 99* | 2 | 58* | 46 | 30 | 78* | 8
COc1ccc(C)cc1NC(=O)NC1CC(=O)N(c2ccc3c(c2)OCCO3)C1 (stereo not drawn) | / | / | 9 | / | -1 | / | / | / | / | /
Cc1cc(N2CCOCC2)n2ncc(-c3ccccc3)c2n1 | 40 | 47 | -260 | 57* | -1 | 55* | 55* | 84* | 63* | 30
Nc1ccc(-c2nc3ccccc3[nH]2)cc1 | 48 | 70* | -414 | 65* | 3 | 49 | 47 | 83* | 82* | 66*
O=C(CSc1ncnc2c1nnn2Cc1ccccc1F)NCC1CCCO1 (stereo not drawn) | 1 | 5 | -3 | -1 | -1 | / | / | / | / | /
COc1ccccc1NC(=O)CC1C(=O)Nc2ccccc2N1C(=O)c1ccccc1 (stereo not drawn) | -5 | 18 | 11 | 4 | -1 | / | / | / | / | /
Cc1ccc(C)c(NC(=S)Nc2cccc3cnccc23)c1 | 77* | 79* | -95 | 54* | -6 | 12 | 17 | 2 | 3 | -2
N/C(=N\OC(=O)c1cccc(F)c1)c1ccccn1 | 81* | 90* | 8 | 91* | 6 | 91* | 93* | 101* | 97* | 90*
CCOC(=O)CC1(CC)Oc2ccccc2N1S(=O)(=O)c1ccc(C)cc1 (stereo not drawn) | / | / | 29 | / | 2 | / | / | / | / | /
